Measured values as given in ChEMBL document CHEMBL1671679, “Lack of pharmacokinetic interaction between amdoxovir and reduced- and standard-dose zidovudine in HIV-1-infected individuals” (Antimicrob Agents Chemother, 2010).

How the values were obtained:
Homo sapiens [1] = assay: Apparent oral clearance in HIV-1 infected patient assessed as beta-D-dioxolane guanosine level at 500 mg, po bid on day 10 by LC-MS/MS analysis; assay type: ADME, organism-based; conditions: in vivo
Procedure, shortened: (§1)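 Untreated Hispanic HIV-1-infected adults (viral load ≥5,000 copies/ml, CD4 ≥200 cells/mm3). Blood was drawn into DCF-containing EDTA tubes on day 1 (0–12 h) and on day 10 (0–48 h post last dose), then stored at −80°C. Plasma was methanol-extracted with an internal standard and run by LC-MS/MS (2–3,000 ng/ml AMDX/DXG; 2–5,000 ng/ml ZDV). Noncompartmental analysis assumed extravascular input; τ = 12 h; geometric means reported; accumulation was taken as AUCτ day 10/day 1.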

Homo sapiens [2] = assay: Cmax in HIV-1 infected patient assessed as beta-D-dioxolane guanosine level at 500 mg, po bid on day 10 by LC-MS/MS analysis; assay type: ADME, organism-based; parameters: dose 500 mg, route oral; conditions: in vivo; procedure, shortened: as §1
[3] = Drug level in HIV-1 infected patient urine assessed as beta-D-dioxolane guanosine level at 500 mg, po bid on day 10 by LC-MS/MS analysis; assay type: ADME, organism-based; conditions: human, in vivo
Procedure, shortened: (§2)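 At steady state (day 10), urine collected over one 12-h dose interval was analyzed by LC-MS/MS for AMDX, DXG, ZDV and ZDV-5′-O-glucuronide. Samples were diluted 100-fold, and the assay was linear from 1 to 500 μg/ml. Results are expressed as percentage of the dose recovered as each analyte (geometric means). Subjects were untreated HIV-1-infected adults.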

Homo sapiens [4] = assay: AUC (0 to 12 hrs) in HIV-1 infected patient assessed as beta-D-dioxolane guanosine level at 500 mg, po bid on day 10 coadministered with 200 mg, po bid zidovudine by LC-MS/MS analysis; assay type: ADME, organism-based, Plasma; parameters: time < 12 hr, dose 500 mg, route oral; conditions: in vivo; procedure, shortened: as §1
Homo sapiens [5] = assay: Apparent oral clearance in HIV-1 infected patient assessed as beta-D-dioxolane guanosine level at 500 mg, po bid on day 10 coadministered with 200 mg, po bid zidovudine by LC-MS/MS analysis; assay type: ADME, organism-based; conditions: in vivo; procedure, shortened: as §1
Homo sapiens [6] = assay: Half life in HIV-1 infected patient assessed as beta-D-dioxolane guanosine level at 500 mg, po bid on day 10 coadministered with 200 mg, po bid zidovudine by LC-MS/MS analysis; assay type: ADME, organism-based; conditions: in vivo; procedure, shortened: as §1
Homo sapiens [7] = assay: Tmax in HIV-1 infected patient assessed as beta-D-dioxolane guanosine level at 500 mg, po bid on day 10 coadministered with 300 mg, po bid zidovudine by LC-MS/MS analysis; assay type: ADME, organism-based; conditions: in vivo
Procedure, shortened: (§3)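 Treatment-naive Hispanic HIV-1-infected adults (≥5,000 RNA copies/ml, CD4 ≥200 cells/mm3). Blood drawn after first dose on day 1 (0–12 h) and after last dose on day 10 (0–48 h) into DCF-containing EDTA tubes to block ex vivo deamination, centrifuged, plasma stored −80°C. Methanol extraction with internal standard, LC-MS/MS (linear 2–3,000 ng ml−1 for AMDX and DXG). Noncompartmental analysis assuming extravascular input; geometric means reported.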

[8] = Drug level in HIV-1 infected patient urine assessed as beta-D-dioxolane guanosine level at 500 mg, po bid on day 10 coadministered with 300 mg, po bid zidovudine by LC-MS/MS analysis; assay type: ADME, organism-based; conditions: human, in vivo; procedure, shortened: as §2
Homo sapiens [9] = assay: (§4) Ratio of AUC (0 to 12 hrs) in HIV-1 infected patient assessed as beta-D-dioxolane guanosine level at 500 mg, po bid on day 10 to AUC (0 to 12 hrs) in HIV-1 infected patient assessed as beta-D-dioxolane guanosine level at 500 mg, po bid on day 1; assay type: ADME, organism-based; conditions: in vivo; procedure, shortened: as §1
Homo sapiens [10] = assay: as §4, with “day 10 coadministered with 300 mg, po bid zidovudine to AUC” for “day 10 to AUC”, “day 1 coadministered with 300 mg, po bid zidovudine” for “day 1”; assay type: ADME, organism-based; conditions: in vivo; procedure, shortened: as §1
Homo sapiens [11] = assay: Tmax in HIV-1 infected patient assessed as beta-D-dioxolane guanosine level at 500 mg, po bid on day 10 by LC-MS/MS analysis; assay type: ADME, organism-based; conditions: in vivo; procedure, shortened: as §3
Homo sapiens [12] = assay: Cmax in HIV-1 infected patient assessed as beta-D-dioxolane guanosine level at 500 mg, po bid on day 10 coadministered with 200 mg, po bid zidovudine by LC-MS/MS analysis; assay type: ADME, organism-based; parameters: dose 500 mg, route oral; conditions: in vivo; procedure, shortened: as §1
Homo sapiens [13] = assay: as §4, with “day 10 coadministered with 200 mg, po bid zidovudine to AUC” for “day 10 to AUC”, “day 1 coadministered with 200 mg, po bid zidovudine” for “day 1”; assay type: ADME, organism-based; conditions: in vivo; procedure, shortened: as §1
Homo sapiens [14] = assay: Apparent oral clearance in HIV-1 infected patient assessed as beta-D-dioxolane guanosine level at 500 mg, po bid on day 10 coadministered with 300 mg, po bid zidovudine by LC-MS/MS analysis; assay type: ADME, organism-based; conditions: in vivo; procedure, shortened: as §1
Homo sapiens [15] = assay: Cmax in HIV-1 infected patient assessed as beta-D-dioxolane guanosine level at 500 mg, po bid on day 10 coadministered with 300 mg, po bid zidovudine by LC-MS/MS analysis; assay type: ADME, organism-based; parameters: dose 500 mg, route oral; conditions: in vivo; procedure, shortened: as §1
Homo sapiens [16] = assay: Half life in HIV-1 infected patient assessed as beta-D-dioxolane guanosine level at 500 mg, po bid on day 10 coadministered with 300 mg, po bid zidovudine by LC-MS/MS analysis; assay type: ADME, organism-based; conditions: in vivo; procedure, shortened: as §1
Homo sapiens [17] = assay: Cmax in HIV-1 infected patient assessed as beta-D-dioxolane guanosine level at 500 mg, po bid on day 1 by LC-MS/MS analysis; assay type: ADME, organism-based; parameters: dose 500 mg, route oral; conditions: in vivo; procedure, shortened: as §1
Homo sapiens [18] = assay: Half life in HIV-1 infected patient assessed as beta-D-dioxolane guanosine level at 500 mg, po bid on day 1 by LC-MS/MS analysis; assay type: ADME, organism-based; conditions: in vivo; procedure, shortened: as §1
Homo sapiens [19] = assay: Half life in HIV-1 infected patient assessed as beta-D-dioxolane guanosine level at 500 mg, po bid on day 10 by LC-MS/MS analysis; assay type: ADME, organism-based; conditions: in vivo; procedure, shortened: as §1
Homo sapiens [20] = assay: AUC (0 to 12 hrs) in HIV-1 infected patient assessed as beta-D-dioxolane guanosine level at 500 mg, po bid on day 10 by LC-MS/MS analysis; assay type: ADME, organism-based, Plasma; parameters: dose 500 mg, time < 12 hr, route oral; conditions: in vivo; procedure, shortened: as §1
Homo sapiens [21] = assay: AUC (0 to 12 hrs) in HIV-1 infected patient assessed as beta-D-dioxolane guanosine level at 500 mg, po bid on day 10 coadministered with 300 mg, po bid zidovudine by LC-MS/MS analysis; assay type: ADME, organism-based, Plasma; parameters: time < 12 hr, dose 500 mg, route oral; conditions: in vivo; procedure, shortened: as §1
[22] = Drug level in HIV-1 infected patient urine assessed as beta-D-dioxolane guanosine level at 500 mg, po bid on day 10 coadministered with 200 mg, po bid zidovudine by LC-MS/MS analysis; assay type: ADME, organism-based; conditions: human, in vivo; procedure, shortened: as §2
Homo sapiens [23] = assay: Tmax in HIV-1 infected patient assessed as beta-D-dioxolane guanosine level at 500 mg, po bid on day 10 coadministered with 200 mg, po bid zidovudine by LC-MS/MS analysis; assay type: ADME, organism-based; conditions: in vivo; procedure, shortened: as §3

Structure (SMILES): Nc1nc2c(ncn2[C@H]2CO[C@@H](CO)O2)c(=O)[nH]1
- CL/F (Homo sapiens [1]): 14.7 mL/min/kg
- Cmax (Homo sapiens [2]): 1545 ng/mL
- Drug uptake [3]: 25.3%
- AUC (Homo sapiens [4]): 6225 ng·h/mL
- CL/F (Homo sapiens [5]): 15.8 mL/min/kg
- t1/2 (Homo sapiens [6]): 14.7 h
- Tmax (Homo sapiens [7]): 1.8 h
- Drug uptake [8]: 27.7%
- Ratio AUC (Homo sapiens [9]): 1.18
- Ratio AUC (Homo sapiens [10]): 1.19
- Tmax (Homo sapiens [11]): 1.3 h
- Cmax (Homo sapiens [12]): 1315 ng/mL
- Ratio AUC (Homo sapiens [13]): 0.91
- CL/F (Homo sapiens [14]): 15.2 mL/min/kg
- Cmax (Homo sapiens [15]): 1908 ng/mL
- t1/2 (Homo sapiens [16]): 14.8 h
- Cmax (Homo sapiens [17]): 1272 ng/mL
- t1/2 (Homo sapiens [18]): 2.5 h
- t1/2 (Homo sapiens [19]): 17.6 h
- AUC (Homo sapiens [20]): 6834 ng·h/mL
- AUC (Homo sapiens [21]): 7658 ng·h/mL
- Drug uptake [22]: 26.2%
- Tmax (Homo sapiens [23]): 1.5 h
